Results as given in ChEMBL document CHEMBL1142890, “Structure-antibacterial activity of arylcarbonyl- and arylsulfonyl-piperazine 5-triazolylmethyl oxazolidinones” (2007).
Converted amounts (≈) assume the structure as drawn.

Experiments:
Staphylococcus aureus [1] = test: Antimicrobial activity against Staphylococcus aureus ATCC 25922 in presence of 50% human plasma […]; format: functional; details: ATCC 25923, Plasma, in the assay text read “ATCC 25923” for “ATCC 25922”
Procedure, shortened: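 S. aureus ATCC 25923 tested in Mueller–Hinton broth supplemented with 50% human plasma. Test compounds dissolved in 20% water in DMSO. Inoculum 10⁷ CFU/ml, incubated 35 °C for 18 h. MIC was the lowest concentration completely inhibiting growth.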

Staphylococcus aureus [2] = test: Antimicrobial activity against methicillin-susceptible Staphylococcus aureus by agar dilution method; format: functional
Procedure, shortened: (§1)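 Agar dilution per CLSI on Mueller-Hinton agar, test agents at 0.12 to 8 µg/ml; test compounds dissolved in 20% water in DMSO, linezolid in 40% water in ethanol, vancomycin in water. Clinical isolates inoculated at final 10^7 CFU/ml, incubated 35 °C for 18 h. MIC = lowest concentration completely inhibiting growth; reported as range across isolates.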

Staphylococcus aureus [3] = test: Antimicrobial activity against methicillin-resistant Staphylococcus aureus by agar dilution method; format: functional; procedure, shortened: as §1
Staphylococcus [4] = test: Antimicrobial activity against methicillin-susceptible coagulase-negative staphylococcus by agar dilution method; format: functional; procedure, shortened: as §1
Streptococcus pneumoniae = test: Antimicrobial activity against Streptococcus pneumoniae by agar dilution method; format: functional
Procedure, shortened: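 Agar dilution per CLSI on Mueller–Hinton agar holding drug dilutions from 0.12 to 8 µg/ml. Staphylococci and enterococci tested on plain MH agar, S. pneumoniae on MH agar with 5% sheep blood. Test compounds dissolved in 20% water in DMSO. Inoculum 10⁷ CFU/ml, incubated 35 °C for 18 h. MIC was the lowest concentration giving complete growth inhibition.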

Enterococcus [5] = test: Antimicrobial activity against vancomycin-sensitive Enterococcus by agar dilution method; format: functional; procedure, shortened: as §1
Enterococcus [6] = test: Antimicrobial activity against vancomycin-resistant Enterococcus by agar dilution method; format: functional; procedure, shortened: as §1
Haemophilus influenzae = test: Antimicrobial activity against Haemophilus influenzae; format: functional
Moraxella catarrhalis = test: Antimicrobial activity against Moraxella catarrhalis; format: functional
Escherichia coli = test: Antimicrobial activity against Escherichia coli ATCC 25922; format: functional
Staphylococcus [7] = test: Antimicrobial activity against methicillin-resistant coagulase-negative Staphylococcus by agar dilution method; format: functional; procedure, shortened: as §1
Staphylococcus aureus [8] = test: Antimicrobial activity against Staphylococcus aureus ATCC 25923 by agar dilution method

Row | Compound | MIC (Staphylococcus aureus [1]) | MIC (Staphylococcus aureus [2]) | MIC (Staphylococcus aureus [3]) | MIC (Staphylococcus [4]) | MIC (Streptococcus pneumoniae) | MIC (Enterococcus [5]) | MIC (Enterococcus [6]) | MIC (Haemophilus influenzae) | MIC (Moraxella catarrhalis) | MIC (Escherichia coli) | MIC (Staphylococcus [7]) | MIC (Staphylococcus aureus [8])
1 | O=C(c1cccnc1)N1CCN(c2ccc(N3C[C@H](Cn4ccnn4)OC3=O)cc2F)CC1 | 4 µg/mL | 0.5 µg/mL (≈ 1.11 µM) | 0.5 µg/mL (≈ 1.11 µM) | 0.5 µg/mL (≈ 1.11 µM) | 0.5 µg/mL (≈ 1.11 µM) | 1 µg/mL (≈ 2.22 µM) | 0.5 µg/mL (≈ 1.11 µM) | ≥ 8 µg/mL | ≥ 8 µg/mL | ≥ 8 µg/mL | 0.5 µg/mL (≈ 1.11 µM) | 1 µg/mL (≈ 2.22 µM)
2 | O=C(c1ccccc1)N1CCN(c2ccc(N3C[C@H](Cn4ccnn4)OC3=O)cc2F)CC1 | 1 µg/mL | 0.25 µg/mL (≈ 0.555 µM) | 0.25 µg/mL (≈ 0.555 µM) | 0.25 µg/mL (≈ 0.555 µM) | 1 µg/mL (≈ 2.22 µM) | 0.25 µg/mL (≈ 0.555 µM) | 0.25 µg/mL (≈ 0.555 µM) | ≥ 8 µg/mL | ≥ 8 µg/mL | ≥ 8 µg/mL | 0.25 µg/mL (≈ 0.555 µM) | 1 µg/mL (≈ 2.22 µM)
3 | O=C(c1ccccc1Cl)N1CCN(c2ccc(N3C[C@H](Cn4ccnn4)OC3=O)cc2F)CC1 | 8 µg/mL | 0.5 µg/mL (≈ 1.03 µM) | 0.5 µg/mL (≈ 1.03 µM) | 0.5 µg/mL (≈ 1.03 µM) | 4 µg/mL (≈ 8.25 µM) | 0.5 µg/mL (≈ 1.03 µM) | 0.5 µg/mL (≈ 1.03 µM) | ≥ 8 µg/mL | ≥ 8 µg/mL | ≥ 8 µg/mL | 0.5 µg/mL (≈ 1.03 µM) | 1 µg/mL (≈ 2.06 µM)
4 | O=C(c1ccccc1F)N1CCN(c2ccc(N3C[C@H](Cn4ccnn4)OC3=O)cc2F)CC1 | 8 µg/mL | 0.25 µg/mL (≈ 0.534 µM) | 0.25 µg/mL (≈ 0.534 µM) | 0.25 µg/mL (≈ 0.534 µM) | 1 µg/mL (≈ 2.13 µM) | 0.5 µg/mL (≈ 1.07 µM) | 0.5 µg/mL (≈ 1.07 µM) | ≥ 8 µg/mL | ≥ 8 µg/mL | ≥ 8 µg/mL | 0.25 µg/mL (≈ 0.534 µM) | 0.5 µg/mL (≈ 1.07 µM)
5 | O=C1O[C@@H](Cn2ccnn2)CN1c1ccc(N2CCN(S(=O)(=O)c3cccs3)CC2)c(F)c1 | > 8 µg/mL | 0.5 µg/mL (≈ 1.02 µM) | 0.5 µg/mL (≈ 1.02 µM) | 0.5 µg/mL (≈ 1.02 µM) | 1 µg/mL (≈ 2.03 µM) | 0.5 µg/mL (≈ 1.02 µM) | 0.5 µg/mL (≈ 1.02 µM) | ≥ 8 µg/mL | ≥ 8 µg/mL | ≥ 8 µg/mL | 0.5 µg/mL (≈ 1.02 µM) | 1 µg/mL (≈ 2.03 µM)
6 | O=C(/C=C/c1ccccc1)N1CCN(c2ccc(N3C[C@H](Cn4ccnn4)OC3=O)cc2F)CC1 | > 8 µg/mL | 0.25 µg/mL (≈ 0.525 µM) | 0.25 µg/mL (≈ 0.525 µM) | 0.25 µg/mL (≈ 0.525 µM) | 1 µg/mL (≈ 2.1 µM) | 0.5 µg/mL (≈ 1.05 µM) | 0.25 µg/mL (≈ 0.525 µM) | ≥ 8 µg/mL | ≥ 8 µg/mL | ≥ 8 µg/mL | 0.25 µg/mL (≈ 0.525 µM) | 0.5 µg/mL (≈ 1.05 µM)
7 | O=C(c1ccc(F)cc1)N1CCN(c2ccc(N3C[C@H](Cn4ccnn4)OC3=O)cc2F)CC1 | 4 µg/mL | 0.5 µg/mL (≈ 1.07 µM) | 0.5 µg/mL (≈ 1.07 µM) | 0.5 µg/mL (≈ 1.07 µM) | 0.5 µg/mL (≈ 1.07 µM) | 1 µg/mL (≈ 2.13 µM) | 0.5 µg/mL (≈ 1.07 µM) | ≥ 8 µg/mL | ≥ 8 µg/mL | ≥ 8 µg/mL | 0.5 µg/mL (≈ 1.07 µM) | 1 µg/mL (≈ 2.13 µM)
8 | COc1ccccc1C(=O)N1CCN(c2ccc(N3C[C@H](Cn4ccnn4)OC3=O)cc2F)CC1 | 4 µg/mL | 0.5 µg/mL (≈ 1.04 µM) | 1 µg/mL (≈ 2.08 µM) | 0.25 µg/mL (≈ 0.52 µM) | 1 µg/mL (≈ 2.08 µM) | 1 µg/mL (≈ 2.08 µM) | 1 µg/mL (≈ 2.08 µM) | ≥ 8 µg/mL | ≥ 8 µg/mL | ≥ 8 µg/mL | 0.25 µg/mL (≈ 0.52 µM) | 1 µg/mL (≈ 2.08 µM)
9 | O=C(c1ccc([N+](=O)[O-])cc1)N1CCN(c2ccc(N3C[C@H](Cn4ccnn4)OC3=O)cc2F)CC1 | 4 µg/mL | 2 µg/mL (≈ 4.04 µM) | 1 µg/mL (≈ 2.02 µM) | 1 µg/mL (≈ 2.02 µM) | 1 µg/mL (≈ 2.02 µM) | 2 µg/mL (≈ 4.04 µM) | 2 µg/mL (≈ 4.04 µM) | ≥ 8 µg/mL | ≥ 8 µg/mL | ≥ 8 µg/mL | 1 µg/mL (≈ 2.02 µM) | 2 µg/mL (≈ 4.04 µM)
10 | O=C(Cc1ccccc1)N1CCN(c2ccc(N3C[C@H](Cn4ccnn4)OC3=O)cc2F)CC1 | 4 µg/mL | 0.5 µg/mL (≈ 1.08 µM) | 0.5 µg/mL (≈ 1.08 µM) | 0.5 µg/mL (≈ 1.08 µM) | 0.5 µg/mL (≈ 1.08 µM) | 0.5 µg/mL (≈ 1.08 µM) | 1 µg/mL (≈ 2.15 µM) | ≥ 8 µg/mL | ≥ 8 µg/mL | ≥ 8 µg/mL | 0.5 µg/mL (≈ 1.08 µM) | 2 µg/mL (≈ 4.31 µM)
11 | O=C(c1ccccc1[N+](=O)[O-])N1CCN(c2ccc(N3C[C@H](Cn4ccnn4)OC3=O)cc2F)CC1 | 2 µg/mL | 1 µg/mL (≈ 2.02 µM) | 0.5 µg/mL (≈ 1.01 µM) | 1 µg/mL (≈ 2.02 µM) | 0.5 µg/mL (≈ 1.01 µM) | 2 µg/mL (≈ 4.04 µM) | 1 µg/mL (≈ 2.02 µM) | ≥ 8 µg/mL | ≥ 8 µg/mL | ≥ 8 µg/mL | 1 µg/mL (≈ 2.02 µM) | 2 µg/mL (≈ 4.04 µM)
12 | O=C(c1ccco1)N1CCN(c2ccc(N3C[C@H](Cn4ccnn4)OC3=O)cc2F)CC1 | 4 µg/mL | 0.5 µg/mL (≈ 1.14 µM) | 0.5 µg/mL (≈ 1.14 µM) | 0.25 µg/mL (≈ 0.568 µM) | 0.25 µg/mL (≈ 0.568 µM) | 0.5 µg/mL (≈ 1.14 µM) | 0.5 µg/mL (≈ 1.14 µM) | ≥ 8 µg/mL | ≥ 8 µg/mL | ≥ 8 µg/mL | 0.25 µg/mL (≈ 0.568 µM) | 1 µg/mL (≈ 2.27 µM)
13 | COc1cccc(C(=O)N2CCN(c3ccc(N4C[C@H](Cn5ccnn5)OC4=O)cc3F)CC2)c1 | 4 µg/mL | 0.25 µg/mL (≈ 0.52 µM) | 0.25 µg/mL (≈ 0.52 µM) | 0.25 µg/mL (≈ 0.52 µM) | 0.25 µg/mL (≈ 0.52 µM) | 0.5 µg/mL (≈ 1.04 µM) | 0.5 µg/mL (≈ 1.04 µM) | ≥ 8 µg/mL | ≥ 8 µg/mL | ≥ 8 µg/mL | 0.25 µg/mL (≈ 0.52 µM) | 2 µg/mL (≈ 4.16 µM)
14 | O=C(c1cccc(F)c1)N1CCN(c2ccc(N3C[C@H](Cn4ccnn4)OC3=O)cc2F)CC1 | 4 µg/mL | 0.25 µg/mL (≈ 0.534 µM) | 0.25 µg/mL (≈ 0.534 µM) | 0.5 µg/mL (≈ 1.07 µM) | 0.5 µg/mL (≈ 1.07 µM) | 0.5 µg/mL (≈ 1.07 µM) | 0.5 µg/mL (≈ 1.07 µM) | ≥ 8 µg/mL | ≥ 8 µg/mL | ≥ 8 µg/mL | 0.5 µg/mL (≈ 1.07 µM) | 1 µg/mL (≈ 2.13 µM)
15 | O=C(c1cccnc1Cl)N1CCN(c2ccc(N3C[C@H](Cn4ccnn4)OC3=O)cc2F)CC1 | 4 µg/mL | 0.5 µg/mL (≈ 1.03 µM) | 0.5 µg/mL (≈ 1.03 µM) | 0.5 µg/mL (≈ 1.03 µM) | 1 µg/mL (≈ 2.06 µM) | 1 µg/mL (≈ 2.06 µM) | 1 µg/mL (≈ 2.06 µM) | ≥ 8 µg/mL | ≥ 8 µg/mL | ≥ 8 µg/mL | 0.5 µg/mL (≈ 1.03 µM) | 2 µg/mL (≈ 4.12 µM)
16 | CC(=O)NC[C@H]1CN(c2ccc(N3CCOCC3)c(F)c2)C(=O)O1 [LINEZOLID] | – | 1 µg/mL (≈ 2.96 µM) | 0.5 µg/mL (≈ 1.48 µM) | 0.25 µg/mL (≈ 0.741 µM) | – | 0.5 µg/mL (≈ 1.48 µM) | 2 µg/mL (≈ 5.93 µM) | ≥ 8 µg/mL | ≥ 8 µg/mL | ≥ 8 µg/mL | 1 µg/mL (≈ 2.96 µM) | –
17 | Cc1ccc(S(=O)(=O)N2CCN(c3ccc(N4C[C@H](Cn5ccnn5)OC4=O)cc3F)CC2)cc1 | > 8 µg/mL | > 8 µg/mL | – | > 8 µg/mL | 2 µg/mL (≈ 4 µM) | > 8 µg/mL | – | ≥ 8 µg/mL | ≥ 8 µg/mL | ≥ 8 µg/mL | – | > 8 µg/mL
18 | Cc1cccc(S(=O)(=O)N2CCN(c3ccc(N4C[C@H](Cn5ccnn5)OC4=O)cc3F)CC2)c1 | > 8 µg/mL | 4 µg/mL (≈ 7.99 µM) | 2 µg/mL (≈ 4 µM) | 2 µg/mL (≈ 4 µM) | 2 µg/mL (≈ 4 µM) | > 8 µg/mL | – | ≥ 8 µg/mL | ≥ 8 µg/mL | ≥ 8 µg/mL | 2 µg/mL (≈ 4 µM) | > 8 µg/mL
19 | CN[C@H](CC(C)C)C(=O)N[C@H]1C(=O)N[C@@H](CC(N)=O)C(=O)N[C@H]2C(=O)N[C@H]3C(=O)N[C@H](C(=O)N[C@H](C(=O)O)c4cc(O)cc(O)c4-c4cc3ccc4O)[C@H](O)c3ccc(c(Cl)c3)Oc3cc2cc(c3O[C@@H]2O[C@H](CO)[C@@H](O)[C@H](O)[C@H]2O[C@H]2C[C@](C)(N)[C@H](O)[C@H](C)O2)Oc2ccc(cc2Cl)[C@H]1O [VANCOMYCIN] | – | – | – | 1 µg/mL (≈ 0.69 µM) | 0.5 µg/mL (≈ 0.345 µM) | 0.25 µg/mL (≈ 0.173 µM) | > 64 µg/mL | ≥ 8 µg/mL | ≥ 8 µg/mL | ≥ 8 µg/mL | 1 µg/mL (≈ 0.69 µM) | –
